From PubChem BioAssay
TNAP act DEA = human TNAP activation, intermediate phosphate acceptor; P05186; purified TNAP, CDP-star luminescence, 100 mM DEA, 30 min; hits give high values; scale: 0 levamisole-inhibited, 1 vehicle-only enzyme; activation factor at 20 µM; 64,000 tested, under 10 active;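 active means activation factor of at least 2 at 20 µM, relative to controls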
Target sequence (P05186 whole entry, looked up): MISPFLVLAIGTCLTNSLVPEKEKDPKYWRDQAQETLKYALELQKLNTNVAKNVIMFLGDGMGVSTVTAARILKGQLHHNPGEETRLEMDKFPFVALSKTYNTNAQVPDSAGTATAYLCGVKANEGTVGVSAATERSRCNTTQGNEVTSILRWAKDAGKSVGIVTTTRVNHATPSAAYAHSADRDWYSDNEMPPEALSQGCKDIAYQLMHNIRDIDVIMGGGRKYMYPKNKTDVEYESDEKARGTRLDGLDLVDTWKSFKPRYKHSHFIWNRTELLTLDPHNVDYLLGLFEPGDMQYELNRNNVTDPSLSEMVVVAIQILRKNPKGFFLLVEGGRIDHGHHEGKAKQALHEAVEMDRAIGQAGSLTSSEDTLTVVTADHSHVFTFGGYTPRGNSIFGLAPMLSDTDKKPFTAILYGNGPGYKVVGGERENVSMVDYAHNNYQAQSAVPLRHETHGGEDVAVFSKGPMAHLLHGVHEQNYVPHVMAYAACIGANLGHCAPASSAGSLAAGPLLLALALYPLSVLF
Calb biofilm kill = kills Candida albicans biofilms; C. albicans biofilm + clotrimazole, Alamar Blue; inhibition, % at 6 µM; hit rate 0.14% among 85,000; AID 834;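 active means inhibition above 20%; inactive means inhibition below 20%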;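 further: preformed 24 hr biofilms exposed to compound for 48 hr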
MMP13 inh = MMP13 (human) collagenase inhibition. hit rate 0.07% among 65,000. inhibition, % at 4 µM. AID 570. MMP-13 fTHP FRET cleavage, Mca fluorescence;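 active means inhibition above the mean of compound-free control plate wells plus 3 SD, cut at about 14% in these data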
Jurkat tox 60K = cytotoxic compounds reducing Jurkat cell viability. Jurkat E6.1 viability, ATP luminescence, 48 h. inhibition, % at 4 µM. hit rate 1.2% among 56,000. AID 463;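 active means inhibition above the mean inhibition of all tested compounds plus 3 SD, cut at about 28% in these data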
HEK293 NFkB inh = inhibitors of the PMA/ionomycin-induced NF-kB reporter in HEK293 cells. HEK-293 NF-kB luciferase reporter, luminescence. AID 465. hit rate 0.21% among 62,000. inhibition, % at 3 µM;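 active means inhibition above the mean of all tested compounds plus 3 SD, cut at about 40% in these data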
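Reagent: PMA plus ionomycin mix as NF-kB-activating stimulus. Assay system: NF-kB luciferase reporter HEK-293 cells. Technique: luminescence from luciferase substrate reagent. Incubation: 1 h compound pre-incubation, 16 h PMA/ionomycin at 37 °C. Benchmarks: DMSO only as uninhibited control, 10 µM reference inhibitor as full inhibition. Repeats: tested once.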
A number is an active result; – = inactive; · = not tested or not shown. Many of the other results were omitted from the sample, so hits are more common in it than they were.

SMILES	TNAP act DEA	Calb biofilm kill	MMP13 inh	Jurkat tox 60K	HEK293 NFkB inh
O=C(Nc1ccc2oc(Cc3ccc(Cl)cc3)nc2c1)c1cccnc1	–	–	–	34.3	–
C(=C1/CCCC2=C1Nc1ncnn1C2c1ccccc1)/c1ccccc1 (centres undefined)	·	–	·	·	·
O=C(Nc1nc2ccc(S(=O)(=O)N3CCCC3)cc2s1)C1CCCCC1	–	–	–	93	–
Oc1c(CN2CCOCC2)cc(COCc2ccccc2)c2cccnc12	–	·	–	54	–
CC(Oc1cc(-c2ccccc2)cc2ccccc12)C(=O)N1CCOCC1 (centres undefined)	·	–	·	·	·
COc1ccc(NS(=O)(=O)c2cc(C)ccc2NC(=O)c2cc(C)oc2C)cc1	–	–	–	90.3	–
COc1ccc(C(O)c2nc3ccccc3n2C)cc1OC (centres undefined)	–	–	–	54	–
Cc1ccc(Cn2c(-c3nonc3N)nc3ccccc32)cc1	–	·	–	–	–
COc1cccc(C2=NOC(C(=O)NCc3ccccc3)C2)c1 (centres undefined)	–	–	–	–	–
CCN(C1CCCCC1)S(=O)(=O)c1ccc(S(=O)(=O)NCc2ccncc2)cc1	–	–	–	68.7	–
O=C(CSc1ccc2nnc(-c3ccccn3)n2n1)N1CCOCC1	–	46.2	–	–	–
COc1cc(C(=O)OCC(=O)c2cc(C)n(C)c2C)cc(OC)c1OC	–	–	–	42	–
Cc1ccc(C(=O)Nc2ccc(Cl)cn2)cc1	–	–	–	76	–
COCCCN(C(C)=O)c1nc(-c2ccc(OC)cc2)cs1	–	–	–	57.0	–
CCCCOc1ccccc1NC(=O)Cn1c(-c2nonc2N)nc2ccccc21	–	·	–	33.3	–
O=C(Cc1cccs1)Nc1nc2c(s1)CCCC2	–	–	–	38.3	45.7
CCOC(=O)c1[nH]c(C)c(C(=O)Nc2ccc(Cl)cc2)c1C	–	–	–	–	–
O=C(CSc1ccc2nnc(-c3cccs3)n2n1)N1CCOCC1	–	–	–	–	–
COc1ccc(C(=O)NC(C)c2nc3ccccc3n2C)cc1OC (centres undefined)	–	–	–	·	–
CCOC(=O)c1[nH]c(C)c(C(=O)OCC)c1C	–	–	–	–	–
COc1cc(NC(=O)c2ccc3c(c2)OCO3)ccc1NC(=O)C(C)C	–	–	–	98	–
COc1cccc(C(c2sc3nc(C)nn3c2O)N2CCc3ccccc3C2)c1 (centres undefined)	–	–	–	–	–
N#CC1=C(N)SC(N)=C(C#N)C1c1cccc(O)c1	·	–	·	·	·
Cc1nn(-c2nc3ccccc3s2)c(C)c1Oc1ccccc1O	–	–	–	28.3	–
O=C(CCl)Nc1cccn2ncnc12	·	–	·	·	·
SMILES	TNAP act DEA	Calb biofilm kill	MMP13 inh	Jurkat tox 60K	HEK293 NFkB inh
C=CC[n+]1c(-c2ccc(OCC)cc2)csc1NNC(=O)Nc1ccccc1	·	–	·	·	·
COc1cccc(N2C(N)=NC(N)=NC2(C)C)c1	–	–	–	66	–
Cc1nc(-c2ccccc2O)n(-c2ccccc2)n1	·	–	·	·	·
CCN(CC)c1nc(C#N)cc(-c2ccc(OC)cc2)n1	–	–	–	41.0	–
O=C(CCCSc1nc(-c2ccco2)cc(C(F)(F)F)n1)Nc1ccc2c(c1)OCO2	–	–	–	–	–
CCOC(=O)c1[nH]c(C)c(C(=O)c2cc(F)ccc2F)c1C	–	–	–	88	42
COc1cccc(Cn2c(-c3nonc3N)nc3ccccc32)c1	–	–	–	81.2	–
N#CCCn1cc(/C=N/O)c(-c2ccc(Cl)cc2)n1	·	–	·	·	·
CCOC(=O)c1[nH]c(C)c(C(=O)Nc2cccc(Cl)c2C)c1C	–	–	–	64	–
CCOC(=O)c1c(N)sc(C(O)(C(F)(F)F)C(F)(F)F)c1-c1ccccc1	·	82.2	·	·	·
COc1ccc(Cl)cc1C(=O)N1CCN(c2ccccn2)CC1	·	–	·	·	·
COc1ccc(N2C(N)=NC(N)=NC2(C)C)cc1	·	–	·	·	·
COc1ccc2nc(NC(=O)c3cc(C)oc3C)sc2c1	·	–	·	·	·
CCOc1cc(C#N)c(NC(=O)c2cccnc2)cc1OCC	–	·	–	72	–
N#CC1=C(N)Oc2cc(N)ccc2C1C1CC=CCC1 (centres undefined)	–	–	–	55.9	–
